In ChEMBL document CHEMBL1149790, “Synthesis of some novel thiourea derivatives obtained from 5-[(4-aminophenoxy)methyl]-4-alkyl/aryl-2,4-dihydro-3H-1,2,4-triazole-3-thiones and evaluation as antiviral/anti-HIV and anti-tuberculosis agents” (Eur J Med Chem, 2008):
Values after ≈ are worked out from the molar mass of the structure shown.

Columns and labels:
[1] = system: Human immunodeficiency virus 1; assay: Antiviral activity against HIV1 3B in human MT4 cells assessed as protection against virus-induced cytopathogenicity by MTT assay; type: functional, organism-based; design: Activity: concentration or dose not given beside the values; details: for IC50: Human immunodeficiency virus 1, 3B, MT4
In short: (§1)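 MT-4 cells at 6 × 10⁵ cells/ml infected with HIV-1 IIIB or HIV-2 ROD at 100–300 CCID50; compounds in serial five-fold dilutions, triplicate mock- and virus-infected wells. MTT viability read at 540 and 690 nm after 5 days, median OD of three wells; EC50 = 50% protection from viral cytopathic effect.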

[2] = system: Human immunodeficiency virus 2; assay: Antiviral activity against HIV2 ROD in human MT4 cells assessed as protection against virus-induced cytopathogenicity by MTT assay; type: functional, organism-based; design: Activity: concentration or dose not given beside the values; details: for IC50: Human immunodeficiency virus 2, ROD, MT4; in short: as §1
[3] = Cytotoxicity against human MT4 cells by MTT assay; type: cell-based
In short: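 Mock-infected MT-4 cells (6 × 10⁵ cells/ml) with serial five-fold compound dilutions in triplicate; MTT reduction read at 540 and 690 nm after 5 days, median OD of three wells; CC50 = concentration reducing OD540 of mock-infected control by 50%.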

[4] = Cytotoxicity against human HeLa cells; type: cell-based
In short: (§2)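 Uninfected cell cultures exposed to test compounds alongside antiviral assays; minimum cytotoxic concentration (MCC) = concentration causing a microscopically detectable alteration of cell morphology.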

[5] = system: Vesicular stomatitis virus; assay: Antiviral activity against vesicular stomatitis virus in human HeLa cells assessed as inhibition of virus-induced cytopathogenicity; type: functional
In short: (§3)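 Confluent cell monolayers (E6SM, HEL, HeLa or Vero, per line) inoculated with 100 CCID50 virus; 1 h adsorption, residual virus removed, then incubated with compound at 400, 200, 100 … µg/ml. Cytopathicity scored once complete in untreated virus controls; MIC = concentration inhibiting virus-induced cytopathicity.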

Coxsackievirus B4 [6] = assay: Antiviral activity against Coxsackie virus B4 in human HeLa cells assessed as inhibition of virus-induced cytopathogenicity; type: functional; details: Enterovirus B; in short: as §3
[7] = system: Respiratory syncytial virus; assay: Antiviral activity against respiratory syncytial virus in human HeLa cells assessed as inhibition of virus-induced cytopathogenicity; type: functional; in short: as §3
[8] = Cytotoxicity against human E6SM cells; type: cell-based; details: E6SM cells; in short: as §2
[9] = Cytotoxicity against human HEL cells assessed as alteration of cell morphology; type: cell-based; in short: as §2
Human alphaherpesvirus 1 [10] = assay: Antiviral activity against HSV1 KOS in human E6SM cells assessed as reduction of virus-induced cytopathogenicity; type: functional; details: Human alphaherpesvirus 1, KOS; in short: as §3
Human alphaherpesvirus 1 [11] = assay: Antiviral activity against HSV1 KOS in human HEL cells assessed as reduction of virus-induced cytopathogenicity; type: functional; details: Human alphaherpesvirus 1, KOS; in short: as §3
Human alphaherpesvirus 2 [12] = assay: Antiviral activity against HSV2 G in human E6SM cells assessed as reduction of virus-induced cytopathogenicity; type: functional; details: Human alphaherpesvirus 2, G; in short: as §3
Human alphaherpesvirus 2 [13] = assay: Antiviral activity against HSV2 G in human HEL cells assessed as reduction of virus-induced cytopathogenicity; type: functional; details: Human alphaherpesvirus 2, G; in short: as §3
[14] = system: Vesicular stomatitis virus; assay: Antiviral activity against in Vesicular stomatitis virus in human E6SM cells assessed as reduction of virus-induced cytopathogenicity; type: functional; in short: as §3
[15] = system: Vesicular stomatitis virus; assay: Antiviral activity against in Vesicular stomatitis virus in human HEL cells assessed as reduction of virus-induced cytopathogenicity; type: functional; in short: as §3
Human alphaherpesvirus 1 [16] = assay: Antiviral activity against thymidine kinase deficient and acyclovir resistant HSV1 KOS in human E6SM cells assessed as reduction of virus-induced cytopathogenicity; type: functional; details: Human alphaherpesvirus 1, KOS; in short: as §3
Human alphaherpesvirus 1 [17] = assay: Antiviral activity against thymidine kinase deficient and acyclovir resistant HSV1 KOS in human HEL cells assessed as reduction of virus-induced cytopathogenicity; type: functional; details: Human alphaherpesvirus 1, KOS; in short: as §3
Vero = assay: Cytotoxicity against african green monkey Vero cells; type: cell-based; details: chlorocebus sabaeus; in short: as §2
Coxsackievirus B4 [18] = assay: Antiviral activity against Coxsackie virus B4 in african green monkey Vero cells assessed as reduction of virus-induced cytopathogenicity; type: functional; details: Enterovirus B; in short: as §3
Punta Toro virus = assay: Antiviral activity against Punta Toro virus in african green monkey Vero cells assessed as reduction of virus-induced cytopathogenicity; type: functional; in short: as §3
Human betaherpesvirus 5 [19] = assay: Antiviral activity against human cytomegalovirus AD169 infected HEL cells assessed as reduction in virus plaque formation; type: functional, organism-based; details: Human betaherpesvirus 5, AD169, HEL
Human betaherpesvirus 5 [20] = assay: Antiviral activity against human cytomegalovirus Davis infected HEL cells assessed as reduction in virus plaque formation; type: functional, organism-based; details: Human betaherpesvirus 5, Davis
Human alphaherpesvirus 3 [21] = assay: Antiviral activity against TK+ VZV OKA infected HEL cells assessed as reduction in virus plaque formation; type: functional, organism-based; details: Human alphaherpesvirus 3, OKA
Human alphaherpesvirus 3 [22] = assay: Antiviral activity against TK- VZV 07/1 infected HEL cells assessed as reduction in virus plaque formation; type: functional, organism-based; details: Human alphaherpesvirus 3, 07/1, HEL
Human respirovirus 3 = assay: Antiviral activity against Parainfluenza 3 virus in african green monkey Vero cells assessed as reduction of virus-induced cytopathogenicity; type: functional; in short: as §3
[23] = system: Mammalian orthoreovirus 1; assay: Antiviral activity against Reo virus 1 in african green monkey Vero cells assessed as reduction of virus-induced cytopathogenicity; type: functional; in short: as §3
Sindbis virus = assay: Antiviral activity against Sindbis virus in african green monkey Vero cells assessed as reduction of virus-induced cytopathogenicity; type: functional; in short: as §3
[24] = Cytotoxicity against human HEL cells assessed as reduction of cell growth; type: cell-based
In short: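 HEL cells; CC50 = compound concentration reducing cell growth by 50%.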

| Structure (SMILES) | Activity [1] | IC50 [1] | Activity [2] | IC50 [2] | CC50 [3] | MCC [4] | MIC [5] | MCC [8] | MCC [9] | MIC (Human alphaherpesvirus 1 [10]) | MIC (Human alphaherpesvirus 1 [11]) | MIC (Human alphaherpesvirus 2 [12]) | MIC (Human alphaherpesvirus 2 [13]) | MIC [14] | MIC [15] | MIC (Human alphaherpesvirus 1 [16]) | MIC (Human alphaherpesvirus 1 [17]) | EC50 (Human betaherpesvirus 5 [19]) | EC50 (Human betaherpesvirus 5 [20]) | CC50 [24] | other results |
| --- | --- | --- | --- | --- | --- | --- | --- | --- | --- | --- | --- | --- | --- | --- | --- | --- | --- | --- | --- | --- | --- |
| S=C(Nc1ccccc1)Nc1ccc(OCc2n[nH]c(=S)n2-c2ccccc2)cc1 | 5.5% | > 30.6 µg/mL | 4.5% | > 41.5 µg/mL | 44.1 µg/mL (≈ 102 µM) | 80 µg/mL | > 16 µg/mL | 400 µg/mL | 400 µg/mL | > 80 µg/mL | > 80 µg/mL | > 80 µg/mL | > 80 µg/mL | > 80 µg/mL | > 80 µg/mL | > 80 µg/mL | > 80 µg/mL | > 20 µg/mL | 37 µg/mL (≈ 85.3 µM) | > 50 µg/mL | MIC (Coxsackievirus B4 [6]): > 16 µg/mL; MIC [7]: > 16 µg/mL; Activity (Vero): 80 µg/mL; MIC (Coxsackievirus B4 [18]): > 16 µg/mL; MIC (Punta Toro virus): > 16 µg/mL; EC50 (Human alphaherpesvirus 3 [21]): 26 µg/mL (≈ 60 µM); EC50 (Human alphaherpesvirus 3 [22]): 39 µg/mL (≈ 90 µM); MIC (Human respirovirus 3): > 16 µg/mL; MIC [23]: > 16 µg/mL; MIC (Sindbis virus): > 16 µg/mL |
| Nc1nc2c(ncn2COC(CO)CO)c(=O)[nH]1 [GANCICLOVIR] | – | – | – | – | – | – | – | > 100 µg/mL | > 100 µg/mL | 0.032 µg/mL (≈ 0.125 µM) | 0.032 µg/mL (≈ 0.125 µM) | 0.032 µg/mL (≈ 0.125 µM) | 0.032 µg/mL (≈ 0.125 µM) | > 100 µg/mL | > 100 µg/mL | 2.4 µg/mL (≈ 9.4 µM) | 2.4 µg/mL (≈ 9.4 µM) | 0.64 µg/mL (≈ 2.51 µM) | 1.9 µg/mL (≈ 7.44 µM) | 87 µg/mL (≈ 341 µM) | – |
| C=CCNC(=S)Nc1ccc(OCc2n[nH]c(=S)n2-c2ccccc2)cc1 | 1.5% | > 92.3 µg/mL | 0.5% | > 103 µg/mL | 107 µg/mL (≈ 269 µM) | 400 µg/mL | > 80 µg/mL | > 400 µg/mL | > 400 µg/mL | 240 µg/mL (≈ 604 µM) | 240 µg/mL (≈ 604 µM) | 240 µg/mL (≈ 604 µM) | 240 µg/mL (≈ 604 µM) | 240 µg/mL (≈ 604 µM) | 240 µg/mL (≈ 604 µM) | 240 µg/mL (≈ 604 µM) | 240 µg/mL (≈ 604 µM) | > 100 µg/mL | > 100 µg/mL | > 50 µg/mL | MIC (Coxsackievirus B4 [6]): > 80 µg/mL; MIC [7]: > 80 µg/mL; Activity (Vero): 400 µg/mL; MIC (Coxsackievirus B4 [18]): 48 µg/mL (≈ 121 µM); MIC (Punta Toro virus): > 80 µg/mL; EC50 (Human alphaherpesvirus 3 [21]): > 100 µg/mL; EC50 (Human alphaherpesvirus 3 [22]): > 100 µg/mL; MIC (Human respirovirus 3): > 80 µg/mL; MIC [23]: > 80 µg/mL; MIC (Sindbis virus): > 80 µg/mL |
